Laboratory results from ChEMBL document CHEMBL2169780, “Design and synthesis of neuroprotective methylthiazoles and modification as NO-chimeras for neurodegenerative therapy” (J Med Chem, 2012).
Active and inactive are the calls of the source. No cut-off for these calls is given here.

Legend:
[1] = Chemical stability of the compound in phosphate buffer at pH 7.4 after 5 days by HPLC-UV analysis; assay type: physicochemical; settings: pH 7.4, 120 h
Summary of the method: (§1)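 10 µM compound plus 10 µM internal standard in 100 mM phosphate buffer, pH 7.4, 2% DMSO final, held at room temperature in the autosampler. Repeated HPLC injections with UV detection at 254 nm and a C18 gradient. Parent-to-standard peak-area ratio divided by the time-zero value gives % remaining.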

[2] = Neuroprotective activity against oxygen-glucose deprivation-induced toxicity in Sprague-Dawley rat primary cortical neurons at 50 uM […] measured after 24 hrs by MTT assay relative to clomethiazole; assay type: functional, Cerebral cortex neuron
[3] = test system: Mus musculus; test: Procognitive activity in C57BL/6 mouse assessed as reversal of scopolamine-induced memory deficit at 4.5 umol/kg, ip administered 10 mins post scopolamine-challenge and 20 mins prior to training measured after 24 hrs by step-through passive avoidance test; assay type: functional, organism-based
Summary of the method: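 Male C57BL/6 mice, 8–10 weeks. Scopolamine 1.0 mg/kg i.p. given 30 min before training; drug at 4.5 µmol/kg i.p. given 20 min before training. At 24 h after training, latency to enter the dark compartment was recorded without shock. One-way ANOVA with Bonferroni test.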

[4] = test system: Cerebral cortex neuron; test: Activation of Gamma-aminobutyric acid type-A receptor in Sprague-Dawley rat primary cortical neurons assessed as inhibition of glutamate-induced cytotoxicity at 50 uM incubated for 1 hr prior to glutamate-challenge measured after 24 hrs by MTT assay in presence of picrotoxin; assay type: cell-based
[5] = test system: Brain; test: Drug uptake in C57BL/6 mouse brain assessed as [1-[beta-(4-Methyl-5-thiazolyl)ethanol]-4-(3-pyridinyl)]-1H-1,2,3-triazole level at 4.5 umol/kg, ip after 20 mins; assay type: ADME, organism-based; settings: in vivo
Summary of the method: (§2)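 Male C57BL/6 mice, 8–10 weeks, dosed i.p. at 4.5 µmol/kg, four per drug. Brains taken 20 min later and extracted in cold acetonitrile/MeOH (1:1) with internal standard. Parent and metabolite quantified by LC-MS/MS in MRM mode against brain-matrix calibration of 1–100 ng/mL. Mean ± SEM, n=4.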

[6] = Drug uptake in C57BL/6 mouse brain at 4.5 umol/kg, ip after 20 mins; assay type: ADME, organism-based; settings: read-out: Drug uptake; summary of the method: as §2
[7] = test system: Cerebral cortex neuron; test: Activation of Gamma-aminobutyric acid type-A receptor in Sprague-Dawley rat primary cortical neurons assessed as inhibition of glutamate-induced cytotoxicity at 50 uM […] measured after 24 hrs by MTT assay; assay type: cell-based
[8] = Half life of the compound in phosphate buffer at pH 7.4 by HPLC-UV analysis; assay type: physicochemical; summary of the method: as §1
[9] = test system: Hippocampus; test: Neuroprotective activity against amyloid beta-induced long term potentiation impairment in human APP […] mutant and PS1 M146L mutant transgenic mouse hippocampal slice at 100 uM incubated for 5 mins by field excitatory post-synaptic potential analysis; assay type: functional, tissue-based
Summary of the method: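 APP/PS1 (line 6.2) hippocampal slices, 400 µm, kept at 29°C in oxygenated saline. CA1 fEPSPs recorded in stratum radiatum after a 15 min baseline at about 35% of maximal response. Compound at 100 µM perfused 5 min before theta-burst tetanus of the Schaffer collaterals. LTP analysed at 50–80 min by two-way ANOVA.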

[10] = test system: Brain; test: Drug uptake in C57BL/6 mouse brain assessed as beta-Phenyl-4-methyl-5-thiazoleethanol level at 4.5 umol/kg, ip after 20 mins; assay type: ADME, organism-based; settings: in vivo; summary of the method: as §2
[11] = Neuroprotective activity against oxygen-glucose deprivation-induced toxicity in Sprague-Dawley rat primary cortical neurons assessed as increase in cell survival at 50 uM […] measured after 24 hrs by MTT assay relative to vehicle-treated control; assay type: functional, Cerebral cortex neuron

## Cc1ncsc1C(Cc1ccccc1)O[N+](=O)[O-] (centres undefined)
[1]
  Stability: Stable

## Cc1ncsc1CCn1cc(-c2ccccc2)nn1
[2]
  Activity: 53.9%

## Cc1ncsc1C(CO[N+](=O)[O-])c1ccc(F)cc1 (centres undefined)
[1]
  Stability: Stable
[3]
  Activity: Active

## Cc1ncsc1C(O)c1ccccc1 (centres undefined)
[2]
  Activity: 94%

## Cc1ccc2c(c1)c1c(n2CCc2scnc2C)CCN(C)C1
[2]
  Activity: 15.4%

## Cc1ncsc1C(c1ccccc1)n1ccnn1 (centres undefined)
[2]
  Activity: 58.1%

## Cc1ncsc1C(CO[N+](=O)[O-])n1nncc1-c1cccnc1 (centres undefined)
[1]
  Stability: Stable
[3]
  Activity: Active

## Cc1ncsc1C(CO)n1nncc1-c1cccnc1 (centres undefined)
[2]
  Activity: 92.9%

## COC(c1ccccc1)c1scnc1C (centres undefined)
[2]
  Activity: 110.2%

## Cc1ncsc1C(c1ccccc1)n1cc(-c2ccccn2)nn1 (centres undefined)
[2]
  Activity: 50.9%

## Cc1ncsc1CCn1cc(-c2cccnc2)nn1
[2]
  Activity: 99.6%
[4]
  Activity: inactive

## Cc1ncsc1C(CO[N+](=O)[O-])n1cc(-c2cccnc2)nn1 (centres undefined)
[5]
  Drug uptake: 76.6 ng/mL
[1]
  Stability: Stable
[6]
  concentration at 20 min: 2.1 ng/mL
[3]
  Activity: Active

## Cc1ncsc1C(CO)c1ccccc1 (centres undefined)
[7]
  Activity: Active
[2]
  Activity: 99.6%
[6]
  concentration at 20 min: 32.9 ng/mL
[4]
  Activity: inactive

## Cc1ncsc1C(c1ccccc1)n1cc(-c2ccncc2)nn1 (centres undefined)
[2]
  Activity: 90.2%

## Cc1ncsc1C(OC(=O)C1(CO[N+](=O)[O-])CC1)c1ccccc1 (centres undefined)
[8]
  half-life: 0.578 h

## NCc1cc(O)no1
[7]
  Activity: Active
[4]
  Activity: inactive

## Cc1ncsc1C(O)Cc1ccc(F)cc1 (centres undefined)
[2]
  Activity: 101%

## Cc1ncsc1C(c1ccccc1)n1cc(Cc2ccccc2)nn1 (centres undefined)
[2]
  Activity: 88.3%

## Cc1ncsc1C(O)c1ccc(F)cc1 (centres undefined)
[2]
  Activity: 36.8%

## Cc1ncsc1CCO
[2]
  Activity: 14.11%

## Cc1ncsc1C(CO[N+](=O)[O-])c1ccccc1 (centres undefined)
[9]
  Activity: Active
[1]
  Stability: Stable
[6]
  concentration at 20 min: 9.5 ng/mL
[3]
  Activity: Active
[10]
  Drug uptake: 9.5 ng/mL

## Cc1ncsc1C(c1ccccc1)n1cc(-c2ccsc2)nn1 (centres undefined)
[2]
  Activity: 62%

## Cc1ncsc1C(c1ccc(F)cc1)n1cc(-c2cccnc2)nn1 (centres undefined)
[2]
  Activity: 87.2%

## Cc1ncsc1C(c1ccccc1)n1cc(-c2ccccc2)nn1 (centres undefined)
[2]
  Activity: 57.6%

## Cc1ncsc1C(NC(=O)OCC1(CO[N+](=O)[O-])CC1)c1ccccc1 (centres undefined)
[8]
  half-life: 50 h
[9]
  Activity: inactive
[3]
  Activity: Active

## Cc1ncsc1C(O)c1ccc(Cl)cc1 (centres undefined)
[2]
  Activity: 25%

## Cc1ncsc1C(NC(=O)C1(CO[N+](=O)[O-])CC1)c1ccccc1 (centres undefined)
[1]
  Stability: Stable

## Cc1ncsc1C(OCCOCCO)c1ccccc1 (centres undefined)
[7]
  Activity: Active
[2]
  Activity: 114.1%
[4]
  Activity: inactive

## Cc1ncsc1C(NC(=O)OCCCCO[N+](=O)[O-])c1ccccc1 (centres undefined)
[1]
  Stability: Stable
[3]
  Activity: Active

## Cc1ncsc1C(CO)n1cc(-c2cccnc2)nn1 (centres undefined)
[7]
  Activity: Active
[2]
  Activity: 107.3%
[6]
  concentration at 20 min: 56.4 ng/mL
[4]
  Activity: inactive

## Cc1ncsc1C(CO)c1ccc(-c2cccnc2)cc1 (centres undefined)
[2]
  Activity: 25%

## Cc1ncsc1C(c1ccccc1)n1cc(-c2cncc(O)c2)nn1 (centres undefined)
[2]
  Activity: 104%

## Cc1ncsc1C(c1ccccc1)n1cc(-c2cccnc2)nn1 (centres undefined)
[2]
  Activity: 108%

## Cc1ncsc1CCn1ccnn1
[2]
  Activity: 51.5%

## Cc1ncsc1CCCl [CLOMETHIAZOLE]
[11]
  Activity: 30%
[9]
  Activity: inactive

## Cc1ncsc1C(CO)c1ccc(F)cc1 (centres undefined)
[2]
  Activity: 98.9%

## Cc1ncsc1C(OC(=O)C1(C)CC1)c1ccccc1 (centres undefined)
[8]
  half-life: 6.33 h

## Cc1ncsc1C(OCCOCCO[N+](=O)[O-])c1ccccc1 (centres undefined)
[1]
  Stability: Stable
[3]
  Activity: Active

## Cc1ncsc1C(O)Cc1ccccc1 (centres undefined)
[2]
  Activity: 102%

## Cc1ncsc1C(c1ccccc1)n1cc(-c2cncn2C)nn1 (centres undefined)
[2]
  Activity: 93.9%
